From ChEMBL document CHEMBL3526115, “Differences in the pharmacokinetics of 4-amino-3-chlorophenyl hydrogen sulfate, a metabolite of resatorvid, in rats and dogs” (Drug Metab Dispos, 2012) come the findings set out here.

One series deals with Canis familiaris. The experiment in a line: Unbound renal clearance in Beagle dog at 0.5 mg/kg, iv administered as bolus dose measured from 0 to 168 hrs by HPLC-based liquid scintillation counting analysis. The conditions noted are these: in vivo. Type of series: ADME, organism-based, Canis lupus familiaris, Kidney. Further details: dose 0.5 mg/kg, route intravenous. A digest of the protocol:
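After a 0.5 mg/kg iv bolus of [14C]M-III, urine was collected 0–24 h (rat) or 0–168 h (dog) and injected directly onto HPLC with fraction collection and scintillation counting. M-III in urine was derived from the urinary 14C excretion ratio and the [14C]M-III composition. CLrenal = urinary M-III amount / AUC0–24 h (rat) or AUC0–168 h (dog). Unbound CLrenal = CLrenal / free fraction.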

The nature of series [1]: Ratio of drug level in kidney to plasma in Crj:CD(SD)IGS rat at 0.25 mg/hr, iv administered as continuous infusion by HPLC-based liquid scintillation counting analysis. Format: ADME, organism-based. An outline of the steps:
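Rats received [14C]M-III in saline by continuous jugular-vein infusion for 4 h (0.5 mg/rat/h per methods; 0.25 mg/h in legend), then aortic blood and kidneys were collected. Dogs received a 0.5 mg/kg iv bolus, with blood and kidneys (cortex and medulla separated) collected at 24 h. 14C was measured in tissue homogenates and plasma as a tissue/plasma ratio. Rat n = 3, dog n = 2.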

Series [2] can be described thus: Elimination rate constant in Crj:CD(SD)IGS rat at 0.5 mg/kg, iv administered as bolus dose by HPLC-based liquid scintillation counting analysis. Format: ADME, organism-based. Further details: dose 0.5 mg/kg, route intravenous. The note with it: in vivo. An outline of the steps: (§1)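 [14C]M-III in saline given as a single iv bolus at 0.5 mg/kg to male rats (tail-vein blood, 5 min–24 h) or male beagle dogs (cephalic-vein blood, 5 min–168 h). Heparinized plasma counted for radioactivity; M-III quantified by HPLC with fraction collection and liquid scintillation counting. C5 min read directly; terminal t1/2 by linear regression, kel = ln2/t1/2, Vd = dose/back-extrapolated C0, CLtot = dose/AUCinf. Mean ± S.D., n = 3.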

Series [3] is described as follows: Terminal half life in Beagle dog at 0.5 mg/kg, iv administered as bolus dose by HPLC-based liquid scintillation counting analysis. Format: ADME, organism-based, Canis lupus familiaris. Further details: dose 0.5 mg/kg, route intravenous. The conditions noted are these: in vivo, read-out: beta t1/2 (converted). An outline of the steps:
as §1

Series [4] is described as follows: Total body clearance in Beagle dog at 0.5 mg/kg, iv administered as bolus dose by HPLC-based liquid scintillation counting analysis. Format: ADME, organism-based, Canis lupus familiaris. Further details: dose 0.5 mg/kg, route intravenous. The note with it: in vivo. A digest of the protocol:
as §1

Series [5] is described as follows: Apparent volume of distribution in Beagle dog at 0.5 mg/kg, iv administered as bolus dose by HPLC-based liquid scintillation counting analysis. Type of series: ADME, organism-based, Canis lupus familiaris. Further details: dose 0.5 mg/kg, route intravenous. The conditions noted are these: in vivo, read-out: Vd(app). An outline of the steps: as §1
Series [6] is described as follows: In vitro plasma protein binding in rat at 0.5 ug/ml by ultrafiltration method. Type of series: ADME, cell-free. The conditions noted are these: read-out: PPB (converted). A digest of the protocol:
(§2)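 [14C]M-III in saline was added to rat or dog plasma at final 0.5, 5 and 50 µg/ml. Plasma was ultrafiltered by centrifugation at 1500g and 37°C for 10 min, and 14C was measured in plasma and filtrate. Mean ± S.D., n = 3.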

The nature of series [7]: In vitro plasma protein binding in rat at 50 ug/ml by ultrafiltration method. Format: ADME, cell-free. The conditions noted are these: read-out: PPB (converted). An outline of the steps:
as §2

Series [8] can be described thus: In vitro plasma protein binding in dog at 50 ug/ml by ultrafiltration method. Type of series: ADME, cell-free, Canis lupus familiaris. The note with it: read-out: PPB (converted). A digest of the protocol: as §2
A short description of series [9]: In vivo plasma protein binding in Crj:CD(SD)IGS rat at 0.125 mg/hr, iv administered as continuous infusion by ultrafiltration method. Type of series: ADME, organism-based. The conditions noted are these: read-out: PPB (converted). A digest of the protocol: (§3)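 Rats received a continuous iv infusion of [14C]M-III at 0.125 mg/rat/h, with probenecid co-infused at 16, 31 or 62 mg/h/kg or vehicle alone, for 5 h. Arterial plasma was sampled during infusion. CLtot = infusion rate / steady-state plasma M-III (120–180 min). Unbound fraction was measured by ultrafiltration of 5-h plasma (10,000 MWCO, 1500g, 37°C, 10 min). CLint = CLtot / unbound ratio.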

Series [10] can be described thus: Drug excretion in Beagle dog urine assessed as excretion ratio of [14C] at 0.5 mg/kg, iv administered as bolus dose measured from 0 to 168 hrs by HPLC-based liquid scintillation counting analysis. Format: ADME, organism-based, Canis lupus familiaris. Also on record: dose 0.5 mg/kg, route intravenous. The note with it: in vivo. An outline of the steps:
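Male rats in metabolic cages with urine/feces separator, or beagle dogs, after a 0.5 mg/kg iv bolus of [14C]M-III in saline. Radioactivity in urine and feces collected 0–24 h (rats) or 0–168 h (dogs) was counted and expressed as percent of dose. Mean ± S.D., n = 3.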

The nature of series [11]: Drug uptake in Crj:CD(SD)IGS rat plasma at 0.5 mg/kg, iv administered as bolus dose after 5 mins by HPLC-based liquid scintillation counting analysis. Type of series: ADME, organism-based. Further details: dose 0.5 mg/kg, route intravenous. A digest of the protocol:
as §1

The nature of series [12]: AUC infinity in Crj:CD(SD)IGS rat at 0.5 mg/kg, iv administered as bolus dose by HPLC-based liquid scintillation counting analysis. Format: ADME, organism-based. Also on record: time infinity, dose 0.5 mg/kg, route intravenous. The note with it: plasma. An outline of the steps: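 Male Crj:CD(SD)IGS rats (285–324 g, 8 weeks) were given [14C]M-III in saline (0.5 mg/ml) as an IV bolus of 0.5 mg–2.6 MBq/kg. Tail-vein blood was sampled from 5 min to 24 h to give heparinized plasma. After acetonitrile deproteinization, samples went through HPLC with fraction collection and scintillation counting. AUCinf = AUClast + Clast/kel, with terminal kel from linear regression; n = 3.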

The nature of series [13]: Total body clearance in Crj:CD(SD)IGS rat at 0.5 mg/kg, iv administered as bolus dose by HPLC-based liquid scintillation counting analysis. The conditions noted are these: in vivo. Type of series: ADME, organism-based. Further details: dose 0.5 mg/kg, route intravenous. An outline of the steps: as §1
Series [14] can be described thus: Plasma concentration in Crj:CD(SD)IGS rat at 0.125 mg/hr, iv administered as continuous infusion measured after 3 hrs by HPLC based liquid scintillation counting analysis in presence of probenecid. Format: ADME, organism-based. The conditions noted are these: with probenecid (dose not stated). A digest of the protocol: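 Rats were continuously infused iv with [14C]M-III at 0.125 mg/rat/h, plus probenecid (4.7, 9.4, 18.6 mg/rat/h) or vehicle. Femoral-artery blood was taken at 0.5, 1, 2, 3 and 4 h, with terminal aortic blood at 5 h. Plasma radioactivity was measured, with probenecid quantified by HPLC-UV at 240 nm against spiked-plasma calibration from 0.1 to 100 µg/ml.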

Series [15] is described as follows: Total body clearance in Crj:CD(SD)IGS rat at 0.125 mg/hr, iv administered as continuous infusion by HPLC based liquid scintillation counting analysis in presence of 16 mg/hr/kg probenecid. Format: ADME, organism-based. The conditions noted are these: in vivo, with probenecid 16 mg/hr/kg. A digest of the protocol:
as §3

For series [16], the system named is Rattus norvegicus. Nature of the series: Intrinsic total body clearance in Crj:CD(SD)IGS rat at 0.125 mg/hr, iv administered as continuous infusion by HPLC based liquid scintillation counting analysis in presence of 16 mg/hr/kg probenecid. Type of series: ADME, organism-based. The conditions noted are these: in vivo. An outline of the steps:
as §3

Series [17] deals with Rattus norvegicus. Nature of the series: Intrinsic total body clearance in Crj:CD(SD)IGS rat at 0.125 mg/hr, iv administered as continuous infusion by HPLC based liquid scintillation counting analysis in presence of 31 mg/hr/kg probenecid. Type of series: ADME, organism-based. The note with it: in vivo. An outline of the steps: as §3
Series [18] is described as follows: In vivo plasma protein binding in Crj:CD(SD)IGS rat at 0.125 mg/hr, iv administered as continuous infusion by ultrafiltration method in presence of 31 mg/hr/kg probenecid. Format: ADME, organism-based. The note with it: with probenecid 31 mg/hr/kg, read-out: PPB (converted). A digest of the protocol: as §3
Series [19] is described as follows: Unbound fraction in Crj:CD(SD)IGS rat plasma at 0.125 mg/hr, iv administered as continuous infusion by ultrafiltration method in presence of 31 mg/hr/kg probenecid. Format: ADME, organism-based. The note with it: with probenecid 31 mg/hr/kg. An outline of the steps: as §3

One may read the Kp as the ratio of the level in a tissue or fluid to that in plasma or blood. One may read the clearance as the rate of elimination divided by the concentration. In general, AUC(0-inf) refers to total exposure, with the tail of the curve extrapolated. High values mean high exposure, low ones low exposure.

Turning to `N[14c]1[14cH][14cH][14c](OS(=O)(=O)O)[14cH][14c]1Cl`, in the series on Canis familiaris, the CL free worked out at 0.0585 mL/min/kg. The Kp in [1] stood at 3.5. In series [2], this molecule had a k el of 5.11e-05 s⁻¹. For the same molecule, the half-life in series [3] was 120 h. Moreover, the clearance in series [4] is 0.0147 mL/min/kg; in [13], 10.5 mL/min/kg; in series [15], 4.45 mL/min/kg. In addition, in series [5], the Vd was determined as 0.0989 L/kg. In addition, the fraction unbound at 0.5 ug/ml in series [6] was 0.075. The fraction unbound at 50 ug/ml in series [7] is 0.102; in series [8], 0.154. The fraction unbound was 0.088 in series [9], 0.197 in [18] and 0.197 in series [19]. Also, the Drug excretion in series [10] turned out to be 44.6%. Besides, the concentration at 5 min in series [11] was determined as 2290 ng/mL. This molecule yielded an AUC(0-inf) in series [12] of 802 ng·h/mL. Besides, in series [14], the concentration at 3 h was determined as 3600 ng/mL. Further, the CL in the series with Rattus norvegicus [16] came to 53.83 mL/min/kg; in the series with Rattus norvegicus [17] it was 11.9 mL/min/kg.
